Experimental data: ChEMBL document CHEMBL1781932 (J Med Chem, 2011)
In brackets after ≈: the same amount, converted by molar mass.

What was measured:
Staphylococcus aureus [1] = test: Antimicrobial activity against tetracycline-susceptible Staphylococcus aureus isolate 101 by CLSI dilution method; assay type: functional
Streptococcus pneumoniae [2] = test: Antimicrobial activity against tetracycline-susceptible Streptococcus pneumoniae isolate 106 by CLSI dilution method; assay type: functional
Summary of the method: (§1)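 Broth microdilution per CLSI in fresh cation-adjusted Mueller Hinton broth, kept at 4 °C before testing, with defibrinated horse blood added as appropriate. Strains were from ATCC. MIC in µg/mL. Runs were accepted when comparator antibiotics against ATCC quality-control strains fell within recommended ranges.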

Klebsiella pneumoniae [3] = test: Antimicrobial activity against tetracycline-resistant Klebsiella pneumoniae isolate 153 harboring tetA gene by CLSI dilution method; assay type: functional
[4] = AUC (0 to infinity) in Sprague-Dawley rat at 1 mg/kg, iv administered as single dose measured after 24 to 48 hrs; assay type: ADME, organism-based; set-up: time infinity, dose 1 mg/kg, route intravenous; details: plasma
Summary of the method: (§2)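 Sprague-Dawley rats (n = 3) were fasted overnight (minimum 12 h) and given a single dose, iv 1 mg/kg or oral 10 mg/kg, in sterile water. Samples were taken over 24–48 h. PK parameters came from noncompartmental analysis.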

[5] = Cmax in Sprague-Dawley rat at 1 mg/kg, iv administered as single dose measured after 24 to 48 hrs; assay type: ADME, organism-based; set-up: dose 1 mg/kg, route intravenous; details: in vivo; summary of the method: as §2
Staphylococcus aureus [6] = test: Antimicrobial activity against tetracycline-susceptible Staphylococcus aureus Smith isolate 100 by CLSI dilution method; assay type: functional
Escherichia coli [7] = test: Antimicrobial activity against tetracycline-resistant Escherichia coli isolate 155 harboring tetA gene by CLSI dilution method; assay type: functional
Rattus norvegicus = test: Oral bioavailability in Sprague-Dawley rat at 10 mg/kg administered as single dose; assay type: ADME, organism-based; details: in vivo; summary of the method: as §2
Streptococcus pneumoniae [8] = test: Antimicrobial activity against tetracycline-resistant Streptococcus pneumoniae isolate 160 harboring tetM gene by CLSI dilution method; assay type: functional
Staphylococcus aureus [9] = test: Antimicrobial activity against tetracycline-resistant Staphylococcus aureus isolate 158 harboring tetK gene by CLSI dilution method; assay type: functional
[10] = Clearance in Sprague-Dawley rat at 1 mg/kg, iv administered as single dose measured after 24 to 48 hrs; assay type: ADME, organism-based; set-up: dose 1 mg/kg, route intravenous; details: in vivo; summary of the method: as §2
Enterobacter cloacae = test: Antimicrobial activity against tetracycline-susceptible Enterobacter cloacae isolate 108 by CLSI dilution method; assay type: functional; summary of the method: as §1
Pseudomonas aeruginosa = test: Antimicrobial activity against tetracycline-susceptible Pseudomonas aeruginosa isolate 111 by CLSI dilution method; assay type: functional; summary of the method: as §1
Acinetobacter baumannii = test: Antimicrobial activity against tetracycline-susceptible Acinetobacter baumannii isolate 110 by CLSI dilution method; assay type: functional; summary of the method: as §1
Enterococcus faecalis [11] = test: Antimicrobial activity against tetracycline-resistant Enterococcus faecalis isolate 159 harboring […] gene by CLSI dilution method; assay type: functional
Staphylococcus aureus [12] = test: Antimicrobial activity against methicillin-, tetracycline-resistant Staphylococcus aureus isolate 161 harboring tetM gene by CLSI dilution method; assay type: functional
Enterococcus faecalis [13] = test: Antimicrobial activity against tetracycline-susceptible Enterococcus faecalis isolate 103 by CLSI dilution method; assay type: functional; summary of the method: as §1
[14] = Apparent volume of distribution in Sprague-Dawley rat at 1 mg/kg, iv administered as single dose measured after 24 to 48 hrs; details: in vivo
[15] = Elimination half life in Sprague-Dawley rat at 1 mg/kg, iv administered as single dose; assay type: ADME, organism-based; set-up: dose 1 mg/kg, route intravenous; details: in vivo, read-out: beta t1/2 (converted); summary of the method: as §2
Escherichia coli [16] = test: Antimicrobial activity against tetracycline-susceptible Escherichia coli isolate 107 by CLSI dilution method; assay type: functional; summary of the method: as §1
Klebsiella pneumoniae [17] = test: Antimicrobial activity against tetracycline-susceptible Klebsiella pneumoniae isolate 109 by CLSI dilution method; assay type: functional; summary of the method: as §1
Staphylococcus aureus [18] = test: Antimicrobial activity against tetracycline-susceptible Staphylococcus aureus Smith isolate 100 infected in iv dosed mouse systemic infection model assessed as survival of mouse administered 60 mins post infection measured up to 48 hrs; assay type: functional; details: Smith isolate 100, iv, read-out: PD50
Summary of the method: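 Mouse septicemia model with S. aureus ATCC 13709 mixed with 5% mucin, given intraperitoneally at 2.1×10^6 cfu/mouse. Compound was dosed intravenously 60 min after infection at 0.3–30 mg/kg in sterile water, 6 mice/dose group, with untreated infection controls. Survival was followed over 48 h. PD50 was derived by Probit analysis with 95% CI.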

Staphylococcus aureus [19] = test: Antimicrobial activity against tetracycline-susceptible Staphylococcus aureus Smith isolate 100 infected in po dosed mouse systemic infection model assessed as survival of mouse administered 60 mins post infection measured after 48 hrs; assay type: functional; details: Smith isolate 100, po, read-out: PD50
Summary of the method: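 Mouse septicemia model with S. aureus ATCC 13709 in 5% mucin, inoculated intraperitoneally at 2.1×10^6 cfu/mouse. Oral gavage dosing began 60 min post-infection at 0.3–30 mg/kg in sterile water, 6 mice/dose group, with untreated infection controls. Survival was assessed over 48 h. PD50 was obtained by Probit analysis with 95% CI.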

SMILES: COc1c2c(c(O)c3cc(CN4CC(F)C4)ccc13)C(=O)C1=C(O)[C@]3(O)C(=O)C(C(N)=O)=C(O)[C@@H](N(C)C)[C@@H]3C[C@@H]1C2
- MIC (Staphylococcus aureus [1]): 0.25 µg/mL (≈ 0.43 µM)
- MIC (Streptococcus pneumoniae [2]): 0.0156 µg/mL (≈ 0.0268 µM)
- MIC (Klebsiella pneumoniae [3]): 8 µg/mL (≈ 13.8 µM)
- AUC(0-inf) [4]: 451 ng·h/mL
- Cmax [5]: 237 ng/mL
- MIC (Staphylococcus aureus [6]): 1 µg/mL (≈ 1.72 µM)
- MIC (Escherichia coli [7]): 8 µg/mL (≈ 13.8 µM)
- F (Rattus norvegicus): 17.7%
- MIC (Streptococcus pneumoniae [8]): 0.0313 µg/mL (≈ 0.0538 µM)
- MIC (Staphylococcus aureus [9]): 0.125 µg/mL (≈ 0.215 µM)
- clearance [10]: 63.9 mL/min/kg
- MIC (Enterobacter cloacae): 8 µg/mL (≈ 13.8 µM)
- MIC (Pseudomonas aeruginosa): 32 µg/mL (≈ 55 µM)
- MIC (Acinetobacter baumannii): 0.25 µg/mL (≈ 0.43 µM)
- MIC (Enterococcus faecalis [11]): 2 µg/mL (≈ 3.44 µM)
- MIC (Staphylococcus aureus [12]): 1 µg/mL (≈ 1.72 µM)
- MIC (Enterococcus faecalis [13]): 0.125 µg/mL (≈ 0.215 µM)
- Vd [14]: 5.06 L/kg
- half-life [15]: 1.5 h
- MIC (Escherichia coli [16]): 2 µg/mL (≈ 3.44 µM)
- MIC (Klebsiella pneumoniae [17]): 4 µg/mL (≈ 6.88 µM)

SMILES: CC(C)CNCc1ccc2cc3c(c(O)c2c1)C(=O)C1=C(O)[C@]2(O)C(=O)C(C(N)=O)=C(O)[C@@H](N(C)C)[C@@H]2C[C@@H]1C3
- MIC (Staphylococcus aureus [1]): 0.25 µg/mL (≈ 0.455 µM)
- MIC (Streptococcus pneumoniae [2]): 0.0156 µg/mL (≈ 0.0284 µM)
- MIC (Klebsiella pneumoniae [3]): 4 µg/mL (≈ 7.28 µM)
- AUC(0-inf) [4]: 2680 ng·h/mL
- Cmax [5]: 891 ng/mL
- MIC (Staphylococcus aureus [6]): 1 µg/mL (≈ 1.82 µM)
- MIC (Escherichia coli [7]): 4 µg/mL (≈ 7.28 µM)
- F (Rattus norvegicus): 1.9%
- MIC (Streptococcus pneumoniae [8]): 0.25 µg/mL (≈ 0.455 µM)
- ED50 (Staphylococcus aureus [18]): 0.62 mg/kg
- MIC (Staphylococcus aureus [9]): 0.25 µg/mL (≈ 0.455 µM)
- clearance [10]: 6.22 mL/min/kg
- MIC (Enterobacter cloacae): 2 µg/mL (≈ 3.64 µM)
- MIC (Pseudomonas aeruginosa): 32 µg/mL (≈ 58.2 µM)
- MIC (Acinetobacter baumannii): 0.5 µg/mL (≈ 0.91 µM)
- MIC (Enterococcus faecalis [11]): 4 µg/mL (≈ 7.28 µM)
- MIC (Staphylococcus aureus [12]): 4 µg/mL (≈ 7.28 µM)
- MIC (Enterococcus faecalis [13]): 0.5 µg/mL (≈ 0.91 µM)
- Vd [14]: 3.16 L/kg
- half-life [15]: 5.87 h
- MIC (Escherichia coli [16]): 1 µg/mL (≈ 1.82 µM)
- MIC (Klebsiella pneumoniae [17]): 4 µg/mL (≈ 7.28 µM)

SMILES: CN(C)[C@@H]1C(O)=C(C(N)=O)C(=O)[C@@]2(O)C(O)=C3C(=O)c4c(c(F)c5ccc(CNC(C)(C)C)cc5c4O)C[C@H]3C[C@@H]12
- MIC (Staphylococcus aureus [1]): 0.5 µg/mL (≈ 0.881 µM)
- MIC (Streptococcus pneumoniae [2]): 0.0156 µg/mL (≈ 0.0275 µM)
- MIC (Klebsiella pneumoniae [3]): 4 µg/mL (≈ 7.05 µM)
- AUC(0-inf) [4]: 975 ng·h/mL
- Cmax [5]: 278 ng/mL
- MIC (Staphylococcus aureus [6]): 0.5 µg/mL (≈ 0.881 µM)
- MIC (Escherichia coli [7]): 4 µg/mL (≈ 7.05 µM)
- F (Rattus norvegicus): 1.2%
- MIC (Streptococcus pneumoniae [8]): 0.0313 µg/mL (≈ 0.0551 µM)
- ED50 (Staphylococcus aureus [18]): 0.35 mg/kg
- MIC (Staphylococcus aureus [9]): 0.0156 µg/mL (≈ 0.0275 µM)
- clearance [10]: 17.7 mL/min/kg
- MIC (Pseudomonas aeruginosa): 16 µg/mL (≈ 28.2 µM)
- MIC (Acinetobacter baumannii): 0.25 µg/mL (≈ 0.44 µM)
- MIC (Enterococcus faecalis [11]): 1 µg/mL (≈ 1.76 µM)
- MIC (Staphylococcus aureus [12]): 1 µg/mL (≈ 1.76 µM)
- MIC (Enterococcus faecalis [13]): 0.0313 µg/mL (≈ 0.0551 µM)
- Vd [14]: 11.9 L/kg
- half-life [15]: 7.82 h
- MIC (Klebsiella pneumoniae [17]): 2 µg/mL (≈ 3.52 µM)

SMILES: CN(C)[C@@H]1C(O)=C(C(N)=O)C(=O)[C@@]2(O)C(O)=C3C(=O)c4c(O)cccc4[C@@](C)(O)[C@H]3C[C@@H]12 [TETRACYCLINE]
- ED50 (Staphylococcus aureus [19]): 8.1 mg/kg
- Cmax [5]: 583 ng/mL
- MIC (Staphylococcus aureus [6]): 0.25 µg/mL (≈ 0.563 µM)
- ED50 (Staphylococcus aureus [18]): 0.35 mg/kg

SMILES: CNc1c2c(c(O)c3cc(CN4CCC4)ccc13)C(=O)C1=C(O)[C@]3(O)C(=O)C(C(N)=O)=C(O)[C@@H](N(C)C)[C@@H]3C[C@@H]1C2
- MIC (Staphylococcus aureus [1]): 2 µg/mL (≈ 3.55 µM)
- MIC (Streptococcus pneumoniae [2]): 0.25 µg/mL (≈ 0.444 µM)
- MIC (Klebsiella pneumoniae [3]): > 32 µg/mL
- MIC (Escherichia coli [7]): > 32 µg/mL
- MIC (Streptococcus pneumoniae [8]): 1 µg/mL (≈ 1.78 µM)
- MIC (Staphylococcus aureus [9]): 2 µg/mL (≈ 3.55 µM)
- MIC (Enterobacter cloacae): 32 µg/mL (≈ 56.9 µM)
- MIC (Pseudomonas aeruginosa): > 32 µg/mL
- MIC (Acinetobacter baumannii): > 32 µg/mL
- MIC (Enterococcus faecalis [11]): 8 µg/mL (≈ 14.2 µM)
- MIC (Staphylococcus aureus [12]): 8 µg/mL (≈ 14.2 µM)
- MIC (Enterococcus faecalis [13]): 4 µg/mL (≈ 7.11 µM)
- MIC (Escherichia coli [16]): 4 µg/mL (≈ 7.11 µM)
- MIC (Klebsiella pneumoniae [17]): 32 µg/mL (≈ 56.9 µM)

SMILES: CN(C)[C@@H]1C(O)=C(C(N)=O)C(=O)[C@@]2(O)C(O)=C3C(=O)c4c(cc5ccc(CN6CC(O)C6)cc5c4O)C[C@H]3C[C@@H]12
- MIC (Staphylococcus aureus [1]): 0.5 µg/mL (≈ 0.91 µM)
- MIC (Streptococcus pneumoniae [2]): 0.0625 µg/mL (≈ 0.114 µM)
- MIC (Klebsiella pneumoniae [3]): 8 µg/mL (≈ 14.6 µM)
- MIC (Escherichia coli [7]): 8 µg/mL (≈ 14.6 µM)
- MIC (Streptococcus pneumoniae [8]): 0.5 µg/mL (≈ 0.91 µM)
- MIC (Staphylococcus aureus [9]): 1 µg/mL (≈ 1.82 µM)
- MIC (Enterobacter cloacae): 2 µg/mL (≈ 3.64 µM)
- MIC (Pseudomonas aeruginosa): 32 µg/mL (≈ 58.2 µM)
- MIC (Acinetobacter baumannii): 4 µg/mL (≈ 7.28 µM)
- MIC (Enterococcus faecalis [11]): 4 µg/mL (≈ 7.28 µM)
- MIC (Staphylococcus aureus [12]): 4 µg/mL (≈ 7.28 µM)
- MIC (Enterococcus faecalis [13]): 0.5 µg/mL (≈ 0.91 µM)
- MIC (Escherichia coli [16]): 1 µg/mL (≈ 1.82 µM)
- MIC (Klebsiella pneumoniae [17]): 4 µg/mL (≈ 7.28 µM)
